Source: ChEMBL document CHEMBL4043093, “2-Oxo-3, 4-dihydropyrimido[4, 5-d]pyrimidinyl derivatives as new irreversible pan fibroblast growth factor receptor (FGFR) inhibitors” (Eur J Med Chem, 2017)

Key:
[1] = biological target: Tyrosine-protein kinase ABL1 (Homo sapiens) (UniProt P00519); assay: Inhibition of wild-type human non-phosphorylated ABL1 (S229 to K512 residues) expressed in HEK293 cells assessed as residual activity at 1000 nM after 30 mins by Kinomescan method relative to control; format: cell-based
[2] = biological target: Tyrosine-protein kinase HCK (Homo sapiens) (UniProt P08631); assay: Inhibition of wild-type human full length HCK (M22 to P526 residues) expressed in Escherichia coli BL21 assessed as residual activity at 1000 nM after 30 mins by Kinomescan method relative to control
Procedure, shortened: (§1)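 Single-concentration screen at 1 µM across a 456-kinase KINOMEscan panel. The read-out is Percent Control for each kinase.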

[3] = biological target: Tyrosine-protein kinase ZAP-70 (Homo sapiens) (UniProt P43403); assay: Inhibition of wild-type human partial length ZAP70 (D20 to G299 residues) expressed in HEK293 cells assessed as residual activity at 1000 nM after 30 mins by Kinomescan method relative to control; format: cell-based
[4] = biological target: Testis-specific serine/threonine-protein kinase 3 (Homo sapiens) (UniProt Q96PN8); assay: Inhibition of wild-type human full length TSSK3 (M1 to T268 residues) expressed in HEK293 cells assessed as residual activity at 1000 nM after 30 mins by Kinomescan method relative to control; format: cell-based
[5] = biological target: Serine/threonine-protein kinase PLK3 (Homo sapiens) (UniProt Q9H4B4); assay: Inhibition of wild-type human partial length PLK3 (A42 to L334 residues) expressed in HEK293 cells assessed as residual activity at 1000 nM after 30 mins by Kinomescan method relative to control; format: cell-based
[6] = biological target: Mitogen-activated protein kinase 4 (Homo sapiens) (UniProt P31152); assay: Inhibition of wild-type human partial length ERK4 (M1 to L365 residues) expressed in Escherichia coli BL21 assessed as residual activity at 1000 nM after 30 mins by Kinomescan method relative to control
[7] = test system: Mast/stem cell growth factor receptor Kit (Homo sapiens), P10721 [V559D,T670I]; assay: Inhibition of human partial length KIT V559D/T670I double mutant (Y545 to D952 residues) expressed in Escherichia coli BL21 assessed as residual activity at 1000 nM after 30 mins by Kinomescan method relative to control
Procedure, shortened: (§2)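 KINOMEscan binding panel of 456 kinases, with the test compound at a single concentration of 1 µM. Read-out is Percent Control.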

[8] = biological target: Activated CDC42 kinase 1 (Homo sapiens) (UniProt Q07912); assay: Inhibition of wild-type human partial length TNK2 (S159 to D474 residues) expressed in Escherichia coli BL21 assessed as residual activity at 1000 nM after 30 mins by Kinomescan method relative to control
[9] = biological target: Cyclin-dependent kinase 4/cyclin D1 (Homo sapiens) (UniProt P11802+P24385); assay: Inhibition of wild-type human full length CDK4/cyclinD1 (M1 to E303 residues) expressed in HEK293 cells assessed as residual activity at 1000 nM after 30 mins by Kinomescan method relative to control; format: cell-based
Procedure, shortened: (§3)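 Single-point screen at a fixed 1 µM, run within a 456-kinase DiscoveRx KINOMEscan panel. Each kinase's read-out is Percent Control, i.e. signal relative to a control without compound. Hits were scored by a Percent Control < 35 cut-off, and an S(35) selectivity score was calculated across the non-mutant kinases.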

[10] = test system: Proto-oncogene tyrosine-protein kinase receptor Ret (Homo sapiens), P07949 [V804M]; assay: Inhibition of human partial length RET V804M mutant (E713 to D1014 residues) expressed in Escherichia coli BL21 assessed as residual activity at 1000 nM after 30 mins by Kinomescan method relative to control; procedure, shortened: as §3
[11] = biological target: Tyrosine-protein kinase Fyn (Homo sapiens) (UniProt P06241); assay: Inhibition of wild-type human partial length FYN (T243 to L534 residues) expressed in Escherichia coli BL21 assessed as residual activity at 1000 nM after 30 mins by Kinomescan method relative to control
[12] = test system: Epidermal growth factor receptor (Homo sapiens), P00533 [L861Q]; assay: Inhibition of human partial length EGFR L861Q mutant (R669 to V1011 residues) expressed in Escherichia coli BL21 assessed as residual activity at 1000 nM after 30 mins by Kinomescan method relative to control; procedure, shortened: as §2
[13] = biological target: Tyrosine-protein kinase Fer (Homo sapiens) (UniProt P16591); assay: Inhibition of wild-type human partial length FER (S542 to T822 residues) expressed in Escherichia coli BL21 assessed as residual activity at 1000 nM after 30 mins by Kinomescan method relative to control
[14] = biological target: Tyrosine-protein kinase ITK/TSK (Homo sapiens) (UniProt Q08881); assay: Inhibition of wild-type human partial length ITK (R335 to L620 residues) expressed in Escherichia coli BL21 assessed as residual activity at 1000 nM after 30 mins by Kinomescan method relative to control
[15] = biological target: Tyrosine-protein kinase FRK (Homo sapiens) (UniProt P42685); assay: Inhibition of wild-type human partial length FRK (A215 to F503 residues) expressed in Escherichia coli BL21 assessed as residual activity at 1000 nM after 30 mins by Kinomescan method relative to control
[16] = biological target: Death-associated protein kinase 1 (Homo sapiens) (UniProt P53355); assay: Inhibition of wild-type human partial length DAPK1 (M1 to F296 residues) expressed in Escherichia coli BL21 assessed as residual activity at 1000 nM after 30 mins by Kinomescan method relative to control
[17] = biological target: Receptor-interacting serine/threonine-protein kinase 1 (Homo sapiens) (UniProt Q13546); assay: Inhibition of wild-type human partial length RIPK1 (M1 to K305 residues) expressed in Escherichia coli BL21 assessed as residual activity at 1000 nM after 30 mins by Kinomescan method relative to control
[18] = biological target: Epidermal growth factor receptor (Homo sapiens) (UniProt P00533); assay: Inhibition of wild-type human partial length EGFR (R669 to V1011 residues) expressed in Escherichia coli BL21 assessed as residual activity at 1000 nM after 30 mins by Kinomescan method relative to control
[19] = test system: Tyrosine-protein kinase ABL1 (Homo sapiens), P00519 [E255K]; assay: Inhibition of human phosphorylated ABL1 E255K mutant (S229 to K512 residues) expressed in HEK293 cells assessed as residual activity at 1000 nM after 30 mins by Kinomescan method relative to control; format: cell-based; procedure, shortened: as §3
[20] = biological target: Serine/threonine-protein kinase ULK3 (Homo sapiens) (UniProt Q6PHR2); assay: Inhibition of wild-type human partial length ULK3 (M1 to Q290 residues) expressed in HEK293 cells assessed as residual activity at 1000 nM after 30 mins by Kinomescan method relative to control; format: cell-based
[21] = biological target: Cyclin-dependent kinase 14 (Homo sapiens) (UniProt O94921); assay: Inhibition of wild-type human full length PFTK1 (M1 to H451 residues) expressed in Escherichia coli BL21 assessed as residual activity at 1000 nM after 30 mins by Kinomescan method relative to control; procedure, shortened: as §1
Chain of Cyclin-dependent kinase 14 (Homo sapiens) (O94921 whole entry, the tested form may be a part): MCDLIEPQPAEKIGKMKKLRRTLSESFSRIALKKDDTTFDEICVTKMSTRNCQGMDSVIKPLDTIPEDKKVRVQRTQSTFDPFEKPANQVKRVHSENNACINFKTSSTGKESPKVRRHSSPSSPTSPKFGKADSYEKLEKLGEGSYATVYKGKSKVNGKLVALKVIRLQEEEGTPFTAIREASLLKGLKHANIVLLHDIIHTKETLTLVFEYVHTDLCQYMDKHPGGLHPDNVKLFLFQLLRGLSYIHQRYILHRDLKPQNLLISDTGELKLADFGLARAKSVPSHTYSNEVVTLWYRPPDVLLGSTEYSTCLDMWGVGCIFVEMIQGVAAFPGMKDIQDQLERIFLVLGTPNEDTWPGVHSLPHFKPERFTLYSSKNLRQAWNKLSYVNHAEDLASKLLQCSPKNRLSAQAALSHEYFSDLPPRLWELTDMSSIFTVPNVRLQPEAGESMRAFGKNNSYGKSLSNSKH

Chain of Receptor-interacting serine/threonine-protein kinase 1 (Homo sapiens) (Q13546 whole entry, the tested form may be a part): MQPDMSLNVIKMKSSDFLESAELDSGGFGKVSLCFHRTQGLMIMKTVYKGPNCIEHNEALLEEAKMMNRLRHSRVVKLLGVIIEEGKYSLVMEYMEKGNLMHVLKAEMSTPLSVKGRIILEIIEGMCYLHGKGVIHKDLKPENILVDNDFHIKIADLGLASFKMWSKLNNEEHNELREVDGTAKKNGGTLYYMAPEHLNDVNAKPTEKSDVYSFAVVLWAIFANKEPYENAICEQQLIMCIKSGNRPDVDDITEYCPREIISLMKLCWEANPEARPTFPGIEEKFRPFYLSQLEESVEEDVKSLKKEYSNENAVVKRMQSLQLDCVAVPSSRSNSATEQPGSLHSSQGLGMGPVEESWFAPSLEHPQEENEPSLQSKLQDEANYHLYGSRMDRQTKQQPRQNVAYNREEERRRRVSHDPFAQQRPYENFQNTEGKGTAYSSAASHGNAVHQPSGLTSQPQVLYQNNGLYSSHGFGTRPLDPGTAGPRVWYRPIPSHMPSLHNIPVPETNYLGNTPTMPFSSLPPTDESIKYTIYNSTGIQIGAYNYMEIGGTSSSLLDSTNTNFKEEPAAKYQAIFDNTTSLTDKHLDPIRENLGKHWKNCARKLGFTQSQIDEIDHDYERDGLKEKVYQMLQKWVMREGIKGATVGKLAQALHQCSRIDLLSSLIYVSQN
Chain of Tyrosine-protein kinase Fer (Homo sapiens) (P16591 whole entry, looked up, the tested form may be a part): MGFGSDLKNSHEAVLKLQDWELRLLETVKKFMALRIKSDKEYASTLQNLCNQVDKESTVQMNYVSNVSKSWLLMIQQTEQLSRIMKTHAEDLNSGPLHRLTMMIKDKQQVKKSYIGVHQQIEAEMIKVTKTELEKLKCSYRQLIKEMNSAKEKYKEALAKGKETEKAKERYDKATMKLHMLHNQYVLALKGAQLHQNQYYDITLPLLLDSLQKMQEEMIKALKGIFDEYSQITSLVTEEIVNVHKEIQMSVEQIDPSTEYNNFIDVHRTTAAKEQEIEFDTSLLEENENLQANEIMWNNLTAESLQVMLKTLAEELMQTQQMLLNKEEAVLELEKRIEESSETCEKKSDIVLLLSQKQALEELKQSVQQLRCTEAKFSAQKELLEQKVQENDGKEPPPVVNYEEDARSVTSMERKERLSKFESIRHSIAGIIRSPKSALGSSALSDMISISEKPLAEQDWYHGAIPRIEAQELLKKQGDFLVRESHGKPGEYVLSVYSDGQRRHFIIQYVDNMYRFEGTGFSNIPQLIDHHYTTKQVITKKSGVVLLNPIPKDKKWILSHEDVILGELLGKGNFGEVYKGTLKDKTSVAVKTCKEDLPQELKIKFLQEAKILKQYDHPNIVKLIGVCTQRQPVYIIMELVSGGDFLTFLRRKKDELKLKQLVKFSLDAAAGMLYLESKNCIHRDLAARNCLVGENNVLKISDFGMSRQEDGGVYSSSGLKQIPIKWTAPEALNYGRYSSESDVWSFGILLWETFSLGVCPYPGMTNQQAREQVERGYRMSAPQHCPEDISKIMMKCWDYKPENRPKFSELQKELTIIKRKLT
Chain of Activated CDC42 kinase 1 (Homo sapiens) (Q07912 whole entry, looked up, the tested form may be a part): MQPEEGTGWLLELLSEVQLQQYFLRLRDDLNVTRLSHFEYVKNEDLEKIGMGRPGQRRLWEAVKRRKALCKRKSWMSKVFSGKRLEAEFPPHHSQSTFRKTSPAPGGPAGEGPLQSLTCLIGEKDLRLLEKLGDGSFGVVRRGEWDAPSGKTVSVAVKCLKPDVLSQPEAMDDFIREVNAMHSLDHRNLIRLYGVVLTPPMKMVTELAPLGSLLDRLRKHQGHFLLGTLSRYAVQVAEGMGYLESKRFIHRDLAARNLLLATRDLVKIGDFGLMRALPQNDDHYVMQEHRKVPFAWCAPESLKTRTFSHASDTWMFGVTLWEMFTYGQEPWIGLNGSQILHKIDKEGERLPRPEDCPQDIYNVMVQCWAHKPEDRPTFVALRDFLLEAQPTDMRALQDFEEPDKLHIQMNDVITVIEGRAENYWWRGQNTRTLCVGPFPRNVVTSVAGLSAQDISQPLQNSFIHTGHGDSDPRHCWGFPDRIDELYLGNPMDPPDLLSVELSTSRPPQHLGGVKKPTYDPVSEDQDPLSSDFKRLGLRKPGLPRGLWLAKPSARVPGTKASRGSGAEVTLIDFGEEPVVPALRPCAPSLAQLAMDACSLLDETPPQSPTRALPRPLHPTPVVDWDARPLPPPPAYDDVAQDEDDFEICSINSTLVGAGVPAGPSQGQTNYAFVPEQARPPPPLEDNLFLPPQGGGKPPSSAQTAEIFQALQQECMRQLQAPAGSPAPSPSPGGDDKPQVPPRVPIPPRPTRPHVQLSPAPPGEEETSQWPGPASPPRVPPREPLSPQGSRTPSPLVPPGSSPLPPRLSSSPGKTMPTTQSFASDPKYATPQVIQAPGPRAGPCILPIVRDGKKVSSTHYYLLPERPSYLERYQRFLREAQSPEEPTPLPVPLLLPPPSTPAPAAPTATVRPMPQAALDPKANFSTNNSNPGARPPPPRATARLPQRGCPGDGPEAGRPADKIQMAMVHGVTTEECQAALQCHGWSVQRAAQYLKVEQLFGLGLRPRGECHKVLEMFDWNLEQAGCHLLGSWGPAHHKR
Chain of Serine/threonine-protein kinase ULK3 (Homo sapiens) (Q6PHR2 whole entry, the tested form may be a part): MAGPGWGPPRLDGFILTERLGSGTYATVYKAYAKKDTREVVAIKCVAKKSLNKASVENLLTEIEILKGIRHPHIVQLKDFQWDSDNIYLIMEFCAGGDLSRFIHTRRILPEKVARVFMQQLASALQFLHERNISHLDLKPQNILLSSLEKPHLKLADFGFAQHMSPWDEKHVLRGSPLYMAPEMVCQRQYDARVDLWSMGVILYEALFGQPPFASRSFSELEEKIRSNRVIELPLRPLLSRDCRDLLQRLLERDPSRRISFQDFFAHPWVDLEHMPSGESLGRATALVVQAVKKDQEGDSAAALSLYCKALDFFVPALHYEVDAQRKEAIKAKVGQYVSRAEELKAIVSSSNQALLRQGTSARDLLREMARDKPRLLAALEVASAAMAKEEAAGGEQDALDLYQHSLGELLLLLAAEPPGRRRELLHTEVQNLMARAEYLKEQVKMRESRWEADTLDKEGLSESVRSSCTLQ
Chain of Death-associated protein kinase 1 (Homo sapiens) (P53355 whole entry, looked up, the tested form may be a part): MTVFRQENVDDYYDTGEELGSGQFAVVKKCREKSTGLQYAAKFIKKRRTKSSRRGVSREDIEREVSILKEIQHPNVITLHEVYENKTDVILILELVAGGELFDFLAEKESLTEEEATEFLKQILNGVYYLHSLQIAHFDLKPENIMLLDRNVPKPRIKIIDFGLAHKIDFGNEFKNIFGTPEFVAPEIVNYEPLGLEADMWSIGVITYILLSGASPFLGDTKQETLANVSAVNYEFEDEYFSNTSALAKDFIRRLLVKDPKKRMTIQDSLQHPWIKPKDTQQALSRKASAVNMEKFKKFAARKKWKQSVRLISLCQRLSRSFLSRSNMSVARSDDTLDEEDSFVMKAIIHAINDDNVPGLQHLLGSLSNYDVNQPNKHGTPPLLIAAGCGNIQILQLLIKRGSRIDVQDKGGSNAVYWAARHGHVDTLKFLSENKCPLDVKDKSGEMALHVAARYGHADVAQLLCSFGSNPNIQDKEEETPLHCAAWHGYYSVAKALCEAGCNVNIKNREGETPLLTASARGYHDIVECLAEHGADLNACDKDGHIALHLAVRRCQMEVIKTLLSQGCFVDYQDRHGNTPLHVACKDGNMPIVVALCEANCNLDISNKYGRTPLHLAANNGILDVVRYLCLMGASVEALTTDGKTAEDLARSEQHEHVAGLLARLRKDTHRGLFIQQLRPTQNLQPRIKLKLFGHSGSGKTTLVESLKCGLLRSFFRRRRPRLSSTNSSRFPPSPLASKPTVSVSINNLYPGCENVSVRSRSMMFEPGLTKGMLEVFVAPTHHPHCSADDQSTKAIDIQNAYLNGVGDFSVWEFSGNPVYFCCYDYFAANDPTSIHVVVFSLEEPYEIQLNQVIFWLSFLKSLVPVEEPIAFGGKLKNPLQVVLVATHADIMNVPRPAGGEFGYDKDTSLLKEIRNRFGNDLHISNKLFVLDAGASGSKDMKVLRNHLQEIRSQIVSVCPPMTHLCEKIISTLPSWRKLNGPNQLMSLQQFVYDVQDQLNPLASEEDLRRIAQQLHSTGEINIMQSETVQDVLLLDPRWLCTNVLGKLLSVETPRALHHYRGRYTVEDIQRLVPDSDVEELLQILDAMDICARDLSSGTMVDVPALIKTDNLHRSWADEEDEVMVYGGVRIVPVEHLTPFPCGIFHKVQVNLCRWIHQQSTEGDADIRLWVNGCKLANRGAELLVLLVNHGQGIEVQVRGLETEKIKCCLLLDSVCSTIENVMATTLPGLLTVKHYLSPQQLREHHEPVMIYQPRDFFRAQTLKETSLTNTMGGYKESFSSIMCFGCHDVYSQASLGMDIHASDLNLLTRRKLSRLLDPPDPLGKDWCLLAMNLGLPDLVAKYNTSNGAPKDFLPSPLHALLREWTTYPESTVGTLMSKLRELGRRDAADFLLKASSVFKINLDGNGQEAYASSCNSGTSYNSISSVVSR

Molecule COc1cc(OC)c(Cl)c(N2Cc3cnc(Nc4ccc(F)cc4)nc3N(C3CCN(C(=O)/C=C/CN(C)C)CC3)C2=O)c1Cl has an Activity [1] of 32%, an Activity [2] of 10% and an Activity [3] of 85%. For the same molecule, the Activity [4] was 100%, the Activity [5] was 99% and the Activity [6] was 94%. For the same molecule, the Activity [7] was 82%, the Activity [8] was 100% and the Activity [9] was 100%. It also gave an Activity [10] of 52%, an Activity [11] of 19% and an Activity [12] of 87%. The Activity [13] was 67%, the Activity [14] was 100% and the Activity [15] was 59%. The Activity [16] was 100%, the Activity [17] was 100% and the Activity [18] was 91%. For the same molecule, the Activity [19] was 48%, the Activity [20] was 99% and the Activity [21] was 92%.
